Values joined by “and” are separate entries in the source; they are usually repeats but may differ in a detail not shown here. Equal entries are not always repeated. Where two headings read alike, the source gives them in different places.
Tests used:
[1] = aerated MeCN; cited from earlier work
[2] = cited from earlier work
[3] = system: SK-MEL-28 malignant melanoma cells; test: Cytotoxicity and photocytotoxicity, resazurin cell viability, melanoma cells; type: cell-based, human
Method in brief: (§1)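 HL-60 cells (suspension, RPMI 1640 + 20% FBS) or SK-MEL-28 cells (adherent, EMEM + 10% FBS) were used in log phase at ≥93% viability and equilibrated for 3 h. Chloride salts were diluted in DPBS (1 nM–300 µM; DMSO <0.1%) and incubated 16 h at 37 °C, 5% CO₂. Cells were then kept dark or given 100 J cm⁻² of visible light (400–700 nm, 44 mW cm⁻²) or red LED light (625 nm, 52.5 mW cm⁻²). After 48 h, resazurin was added for 3 h; fluorescence ex 530/em 620 nm. Triplicate. EC50 from sigmoidal dose–response fit; PI = dark/light EC50.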

[4] = system: HL-60 human promyelocytic leukemia cells; test: Cytotoxicity and photocytotoxicity, resazurin cell viability, leukemia cells; type: cell-based
Method in brief: as §1

[5] = Singlet oxygen sensitization quantum yield; type: physicochemical
[6] = Steady-state and time-resolved emission; type: physicochemical
Method in brief: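 PF₆⁻ salts, 5–20 µM, in MeCN argon-sparged in a long-stem cuvette, or as 4:1 EtOH:MeOH glass frozen in liquid N₂ (77 K). Quantum yields from corrected steady-state spectra relative to [Ru(bpy)₃](PF₆)₂ (0.095 deaerated MeCN at 298 K; 0.38 at 77 K). Lifetimes measured with nitrogen/dye laser excitation at 457 nm, monitored at emission maximum, stroboscopic detection.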

[7] = Nanosecond transient absorption lifetime; type: physicochemical; details: degassed MeCN
Method in brief: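 Nanosecond laser flash photolysis on MeCN solutions argon-purged for 45 min. Excitation was 355 nm from a Nd:YAG third harmonic (4.1 ns pulse, 1 Hz). Transient difference absorption spectra were recorded and lifetimes taken from signal decays.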

[8] = system: pUC19 plasmid DNA; test: DNA photocleavage, plasmid gel mobility shift assay; type: biochemical; details: pUC19 20 μM NPs, visible light 14 J cm^−2
[9] = UV-vis absorption, molar extinction coefficient at 625 nm; type: physicochemical
Method in brief: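 PF₆⁻ salts in spectroscopic-grade MeCN. ε was taken from the slope of absorbance versus concentration over five concentrations, measured in duplicate.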

| Structure (SMILES) | ΦΔ of standard [1] | Φem reference value ([2]; 77 K in frozen 4:1 v/v EtOH:MeOH) | Φem reference value ([2]; 298 K in aerated MeCN) | Φem reference value ([2]; 298 K in deaerated MeCN) | emission lifetime [2] | PI red light, SKMEL28 ([3]; ratio of dark to red-light (625 nm) EC50, SKMEL28) | PI (phototherapeutic index) visible light, SKMEL28 ([3]; ratio of dark to visible-light EC50, SKMEL28) | EC50 ([3]; read-out: EC50 dark, SKMEL28, SKMEL28, dark) | PI red light, HL60 ([4]; ratio of dark to red-light (625 nm) EC50, HL60) | PI visible light, HL60 ([4]; ratio of dark to visible-light EC50, HL60) | ΦΔ (singlet oxygen quantum yield) 298 K ([5]; air-saturated MeCN at 298 K, relative to [Ru(bpy)3](PF6)2) | 1O2 quantum yield (ΦΔ) ([5]; air-saturated MeCN, room temperature) | τem 77 K ([6]; 77 K, EtOH:MeOH (4:1) glass) | Φ (emission quantum yield) 77 K ([6]; 77 K, EtOH:MeOH (4:1) glass, PF6 salt) | τem 298 K ([6]; 298 K, argon-purged MeCN) | Φ (emission quantum yield) 298 K ([6]; 298 K, argon-purged MeCN, PF6 salt) | τTA, lifetime of nonemissive 3IL state [7] | MC:NP ratio for complete photocleavage (conversion of Form I to Form II DNA) [8] | molar absorptivity at 625 nm (ε625 nm) [9] |
| --- | --- | --- | --- | --- | --- | --- | --- | --- | --- | --- | --- | --- | --- | --- | --- | --- | --- | --- | --- |
| F[P-](F)(F)(F)(F)F.F[P-](F)(F)(F)(F)F.[Ru+2].c1ccc(-c2ccccn2)nc1.c1ccc(-c2ccccn2)nc1.c1ccc(-c2ccccn2)nc1 [[Ru(bpy)3](PF6)2] | 0.56 | 0.38 | 0.012 | 0.095 | 0.9 μs | – | – | – | – | – | – | – | – | – | – | – | – | – | – |
| F[P-](F)(F)(F)(F)F.F[P-](F)(F)(F)(F)F.[Ru+2].c1ccc(-c2ccccn2)nc1.c1ccc(-c2ccccn2)nc1.c1csc(-c2ccc(-c3cc4cccnc4c4ncccc34)s2)c1 [Compound 2, Ru(bpy)2(phen-2T)PF6] | – | – | – | – | – | 2 | 150 | 32 ± 1 µM | 19 | 835 | 0.78 | 74–78% and 78% and 74% | 6,600 ns | 0.14 | 1,030 ns | 0.0092 | 43 μs | 1 | < 100 M⁻¹ cm⁻¹ |

Reference: paper PMC6347502 (Photochemistry and photobiology, 2018)
